Laboratory results published in PMC3281520 (Nature chemical biology, 2012).

How the values were obtained:
[1] = biological target: T1, ProRS (amino acids 998–1513 of human EPRS) (Homo sapiens, UniProt P07814); test: [3H]-HFol binding to immobilized ProRS
T1 sequence (P07814 998-1512 limits assumed): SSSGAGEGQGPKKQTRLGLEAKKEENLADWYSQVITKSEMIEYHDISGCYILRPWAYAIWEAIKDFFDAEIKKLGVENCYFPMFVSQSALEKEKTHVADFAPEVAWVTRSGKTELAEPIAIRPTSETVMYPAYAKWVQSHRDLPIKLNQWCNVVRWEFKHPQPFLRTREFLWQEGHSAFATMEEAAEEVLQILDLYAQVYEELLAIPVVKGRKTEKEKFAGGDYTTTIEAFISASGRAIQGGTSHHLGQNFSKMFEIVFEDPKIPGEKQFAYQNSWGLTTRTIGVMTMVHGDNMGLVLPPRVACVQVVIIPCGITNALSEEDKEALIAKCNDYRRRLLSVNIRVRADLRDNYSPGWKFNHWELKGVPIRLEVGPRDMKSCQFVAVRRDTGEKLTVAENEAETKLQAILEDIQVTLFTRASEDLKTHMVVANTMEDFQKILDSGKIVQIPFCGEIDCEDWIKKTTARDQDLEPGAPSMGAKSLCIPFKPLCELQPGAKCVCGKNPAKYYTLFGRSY
Summary of the method: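 His6-tagged human EPRS prolyl-tRNA synthetase domain, expressed in E. coli, immobilized on Ni-NTA beads. Beads washed twice in ice-cold buffer; bound counts by scintillation, with beads given tag-free E. coli extract as background.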

[2] = system: primary murine CD4+ CD25− T cells; test: Th17 cell differentiation; assay type: cell-based, mouse
Summary of the method: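 CD4+ CD25− T cells from spleens and peripheral lymph nodes of wild-type C57B/6 mice, TCR-activated under Th17-polarizing conditions with test compound and amino acid supplements: 10x EAA or NEAA mixes, or single amino acids at 1 mM. Day 4 restimulation with PMA 10 nM, ionomycin and brefeldin A for 4–5 h. Intracellular cytokine staining, flow cytometry; % IL-17+ IFNγ− cells, triplicate wells, SD.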

[3] = system: translation in rabbit reticulocyte lysate (RRL); test: Cell free in vitro translation in rabbit reticulocyte lysate; assay type: biochemical; conditions: for effect on translation of luciferase RNA in RRL: cell free, luminescence assay (Fig. 2a, 2b); for translation of Nopropep (proline-free polypeptide) in RRL / translation of Propep (polypeptide with proline dipeptide) in RRL: inhibitor 1 μM, anti-myc Western blot (Fig. 2c)
Summary of the method: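 Rabbit reticulocyte lysate per kit instructions, standard amino acid mix diluted 5-fold; sometimes preincubated at 30 degrees with another RNA to deplete endogenous charged tRNAs. Luciferase mRNA translation read by luciferase luminescence. Rescue with amino acid mixtures or single amino acids at 1 mM each; triplicates, SD. Myc-tagged peptides ± proline dipeptide: inhibitors 1 μM, proline 1 mM, anti-myc Western blot.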

AAR pathway in MEFs = test: AAR pathway activation in MEFs; assay type: cell-based, mouse; conditions: 2 hours (Fig. 5a); for stimulation of GCN2 phosphorylation in the presence of proline: 2 mM proline
Summary of the method: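 MEFs grown in 10% FCS/DMEM, then exposed to test compound with or without 2 mM proline for 2 h. Lysis was in RIPA with 5 mM EDTA, phosphatase and protease inhibitors. Western blot for total GCN2 and Thr898-phospho-GCN2; three separate experiments. For CHOP: 50 nM test compound ± 2 mM proline, lysis 6 h later, CHOP Western blot with cytoplasmic actin as loading control.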

[4] = system: prolyl-tRNA charging in the RRL system; test: tRNA charging in RRL; assay type: biochemical, rabbit; conditions: doses comparable to those that inhibit translation (Fig. 2d)
Summary of the method: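 Rabbit reticulocyte lysate incubated with 1 μCi 14C-proline or 35S-methionine, added bovine tRNA and 2 μM puromycin to block use of charged tRNA in translation, with or without test compound. Total tRNA then extracted with a small-RNA isolation kit. Radioactivity in tRNA measured by liquid scintillation counting; triplicates, SD.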

[5] = Intracellular HF levels by anti-HF ELISA; assay type: in vitro ADME, mouse; conditions: MEFs, 2 mM proline, 2 hours (Supplementary Fig. 11)
[6] = biological target: prolyl tRNA synthetase domain of human EPRS (ProRS) (Homo sapiens, UniProt P07814); test: Assay of ProRS activity; assay type: biochemical
mTORC1 signaling = mTORC1 signaling in T cells and fibroblasts; assay type: cell-based, mouse; conditions: 100 nM HF in MEFs (Supplementary Fig. 10)
[7] = system: mouse embryo fibroblasts (MEFs); test: ECM gene expression and protein production in fibroblasts; assay type: cell-based
Summary of the method: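 MEFs in 10% FCS/DMEM were treated with 50 nM test compound and/or 2 mM proline. Exposure was 4 h for CHOP and S100A4 and 24 h for Col1A1 and Col1A2. mRNA by quantitative RT-PCR, normalised to TBP, relative to untreated. Triplicate determinations from triplicate plates; two-tailed Student's t test for compound alone versus compound plus proline.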

C[C@H](N)C(=O)NS(=O)(=O)OC[C@H]1O[C@@H](n2cnc3c(N)ncnc32)[C@H](O)[C@@H]1O [AlaSAd, alanyl sulfamoyl adenosine]
inhibition of binding of [3H]-HFol to ProRS at 50 nM ([1]; 50 nM (Fig. 4a)): partially inhibited

C[C@@H]1C[C@H](C)C[C@H](C)[C@@H](O)CC(=O)O[C@H]([C@@H]2CCC[C@H]2C(=O)O)C/C=C/C=C(/C#N)[C@H](O)[C@@H](C)C1 [Borrelidin, borrelidin]
Th17 cell differentiation ([2]; Th17 polarizing conditions, borrelidin 6 nM (Supplementary Fig. 13)): inhibited
effects on Th17 differentiation on addition of excess cognate amino acid ([2]; threonine 1 mM (Fig. 6b)): reversed

O=C(C[C@H]1NCCC[C@@H]1O)Cn1cnc2ccccc2c1=O [FF, febrifugine]
effect on translation of luciferase RNA in RRL [3]: inhibited
translation of Nopropep (proline-free polypeptide) in RRL [3]: no effect
translation of Propep (polypeptide with proline dipeptide) in RRL [3]: prevent translation
stimulation of GCN2 phosphorylation in the presence of proline (AAR pathway in MEFs): abrogated
GCN2 phosphorylation in fibroblasts (AAR pathway in MEFs): stimulation

O=C(CC1NCCCC1O)Cn1cnc2cc(Br)c(Cl)cc2c1=O (stereo not shown) [HF, halofuginone]
incorporation of 14C-Pro into tRNA [4]: inhibited
intracellular accumulation of HF on proline addition [5]: not affected
Ki [6]: 18.3 nM
effect on translation of luciferase RNA in RRL [3]: inhibited
translation of Nopropep (proline-free polypeptide) in RRL [3]: no effect
translation of Propep (polypeptide with proline dipeptide) in RRL [3]: prevent translation
translation inhibited by HF, after supplementation of RRL with excess amino acids ([3]; proline 1 mM, only proline is effective (Fig. 2a)): restores
stimulation of GCN2 phosphorylation in the presence of proline (AAR pathway in MEFs): abrogated
GCN2 phosphorylation in fibroblasts (AAR pathway in MEFs): stimulation
inhibition of mTORC1 signaling (mTORC1 signaling): without concomitant inhibition
inhibition of ECM proteins in the presence of proline ([7]; 2 mM proline in the media (Supplementary Fig. 15)): reversed
production of secreted Type I procollagen and of fibronectin ([7]; 24 hours treatment (Fig. 6d)): dramatically inhibited
expression of mRNA encoding CHOP ([7]; MEFs, HF 50 nM, 4 hours (Fig. 6c)): stimulated
mRNA levels of Col1A1, Col1A2, and S100A4 ([7]; MEFs, HF 50 nM, 4 hours (S100A4) or 24 hours (Col1A1, Col1A2), restored by proline (Fig. 6c)): inhibits
35S-methionine incorporation into total protein ([7]; doses that inhibit ECM protein production (Fig. 6d)): did not significantly change
competition of [3H]-HFol binding to ProRS ([1]; Fig. 3a): competed
Th17 differentiation in HF-treated T cells with individual amino acid supplement ([2]; 10 nM HF, proline 1 mM, only proline effective (Fig. 6a)): rescued
